# According to ChEMBL document CHEMBL1152337, “Antimicrobial ambiguine isonitriles from the cyanobacterium Fischerella ambigua” (J Nat Prod, 2009):
# Assays:
# Candida albicans = assay: Antimicrobial activity against Candida albicans by broth microdilution assay; format: functional
# Bacillus anthracis = assay: Antimicrobial activity against Bacillus anthracis; format: functional
# In short: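 Compounds tested over 100 µg/mL down to 48.8 ng/mL. MIC taken as the lowest concentration preventing visible bacterial growth.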
# [1] = tested on: Mycolicibacterium smegmatis; assay: Antimicrobial activity against Mycobacterium smegmatis by broth microdilution assay; format: functional
# [2] = tested on: Mycobacterium tuberculosis; assay: Antimicrobial activity against Mycobacterium tuberculosis H37Rv by microplate Alamar blue assay; format: functional
# In short: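 Virulent H37Rv strain in a microplate Alamar blue assay. MIC defined as the lowest concentration giving at least 90% growth inhibition.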
# Vero = assay: Cytotoxicity against african green monkey Vero cells; format: cell-based; details: Chlorocebus sabaeus
# Staphylococcus aureus = assay: Antimicrobial activity against Staphylococcus aureus by broth microdilution assay; format: functional
# [3] = Selectivity ratio of MIC for Mycobacterium tuberculosis H37Rv to MIC for Bacillus anthracis; format: functional
Compound,MIC (Candida albicans) [µM],MIC (Bacillus anthracis) [µM],MIC [1] [µM],MIC [2] [µM],IC50 (Vero) [µM],MIC (Staphylococcus aureus) [µM],Ratio [3]
[C-]#[N+][C@@H]1[C@@H]2c3c(C(C)(C)C=C)[nH]c4cccc(c34)C(C)(C)[C@H]2C[C@@H](Cl)[C@]1(C)C=C [AMBIGUINE A ISONITRILE],< 1,1,14.8,46.7,26,1.8,
[C-]#[N+][C@H]1[C@@](C)(C=C)[C@H](Cl)C[C@@H]2C(C)(C)c3cccc4[nH]c(C(C)(C)C=C)c(c34)[C@]21O [AMBIGUINE B ISONITRILE],1.7,3.7,27.8,,58.6,10.9,
[C-]#[N+][C@@H]1[C@]2(O)c3c(C(C)(C)C=C)[nH]c4cccc(c34)C(C)(C)[C@H]2CC[C@]1(C)C=C [AMBIGUINE C ISONITRILE],< 1,16.1,59.6,7,78.3,7.4,
[C-]#[N+][C@]12[C@H]3O[C@H]3C(C)(C)c3[nH]c4cccc5c4c3[C@]1(O)[C@H](C[C@@H](Cl)[C@]2(C)C=C)C5(C)C [AMBIGUINE E ISONITRILE],< 0.9,3.6,1.4,21,42.6,1.5,
[C-]#[N+][C@]12[C@@H](O)[C@H](O)C(C)(C)c3[nH]c4cccc5c4c3[C@]1(O)[C@H](C[C@@H](Cl)[C@]2(C)C=C)C5(C)C [AMBIGUINE F ISONITRILE],,,,61.2,57.9,,
[C-]#[N+][C@]12C=CC(C)(C)c3[nH]c4cccc5c4c3[C@]1(O)[C@H](C[C@@H](Cl)[C@]2(C)C=C)C5(C)C [AMBIGUINE K ISONITRILE],< 0.9,7.4,23.7,6.6,53.2,4.6,
[C-]#[N+][C@]12C=CC(C)(C)c3[nH]c4cccc5c4c3[C@]1(O)[C@H](CC[C@]2(C)C=C)C5(C)C [AMBIGUINE L ISONITRILE],< 1,16.2,29.3,11.7,44.6,10.5,
[C-]#[N+][C@]12C[C@@H](O)C(C)(C)c3[nH]c4cccc5c4c3[C@]1(O)[C@H](C[C@@H](Cl)[C@]2(C)C=C)C5(C)C [AMBIGUINE M ISONITRILE],1.1,28.5,25.8,7.5,79.8,4.7,
[C-]#[N+][C@]12C[C@@H](O)C(C)(C)c3[nH]c4cccc5c4c3[C@]1(O)[C@H](CC[C@]2(C)C=C)C5(C)C [AMBIGUINE N ISONITRILE],< 1,30.9,48.8,27.1,118,5.5,
[C-]#[N+][C@]12[C@H](O)C(=O)C(C)(C)c3[nH]c4cccc5c4c3[C@]1(O)[C@H](C[C@@H](Cl)[C@]2(C)C=C)C5(C)C [AMBIGUINE O ISONITRILE],,13.8,,,80.7,,
O=C(O)c1cn(C2CC2)c2cc(N3CCNCC3)c(F)cc2c1=O [CIPROFLOXACIN],,0.2,,,,,
[C-]#[N+][C@@H]1[C@@H]2c3c[nH]c4cccc(c34)C(C)(C)[C@H]2C[C@@H](Cl)[C@]1(C)C=C [HAPALINDOLE G],> 128,> 128,34,6.8,> 128,> 128,50
[C-]#[N+][C@@H]1[C@H]2c3c[nH]c4cccc(c34)C(C)(C)[C@@H]2CC[C@]1(C)C=C [HAPALINDOLE H],5.1,> 128,39.6,58.8,> 128,> 128,
CC(=O)N1CCN(c2ccc(OCC3COC(Cn4ccnc4)(c4ccc(Cl)cc4Cl)O3)cc2)CC1 (stereo not given) [KETOCONAZOLE],0.03,,,,,,
COc1c(N2C[C@@H]3CCCN[C@@H]3C2)c(F)cc2c(=O)c(C(=O)O)cn(C3CC3)c12 [MOXIFLOXACIN],,,0.7,,,,
CO[C@H]1/C=C/O[C@@]2(C)Oc3c(C)c(O)c4c(O)c(c(/C=N/N5CCN(C)CC5)c(O)c4c3C2=O)NC(=O)/C(C)=C\C=C\[C@H](C)[C@H](O)[C@@H](C)[C@@H](O)[C@@H](C)[C@H](OC(C)=O)[C@@H]1C [RIFAMPIN],,,,0.1,97.9,,
GENTAMICIN,,,,,,1.4,
